High-throughput results (PubChem)
Rows were chosen to be rich in hits. Some 4.3% of all compounds tested hit in one or more screens of this group.
MC4R antag cAMP: human MC4R antagonism in cAMP assay; MC4R-expressing cells, MTII-stimulated cAMP, LANCE TR-FRET; hit rate 0.48% among 360,000; P32245; inhibition, % at 6.5 µM;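 active means inhibition above its plate's cutoff, the mean of tested wells on that plate plus 3 SD, cut at about 29% in these data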;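 further: 0% = Melanotan II alone and 100% = Melanotan II plus saturating MCL0020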
Target sequence (P32245 whole entry, looked up): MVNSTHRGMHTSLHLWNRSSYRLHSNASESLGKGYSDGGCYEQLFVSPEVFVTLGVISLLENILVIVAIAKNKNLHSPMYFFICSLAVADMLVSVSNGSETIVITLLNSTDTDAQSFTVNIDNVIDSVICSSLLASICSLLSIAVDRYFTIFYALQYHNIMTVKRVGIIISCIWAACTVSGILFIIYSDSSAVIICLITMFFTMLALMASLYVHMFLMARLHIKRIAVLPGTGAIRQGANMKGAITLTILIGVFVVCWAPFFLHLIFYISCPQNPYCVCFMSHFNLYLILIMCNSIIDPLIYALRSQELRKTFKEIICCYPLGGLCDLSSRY
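Assay system: U2OS-MC4R stable cell line; Also added: Melanotan II; Technique: Eu-cAMP/anti-cAMP TR-FRET, emission 671 nm; Times: 30-min compound, 1-h challenge, 1-h detection, room temperature.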
TAAR1 agonist: human TAAR1 agonism; Q96RJ0; CHO RD-HGA16 TAAR1, Fluo-8 calcium fluorescence; vehicle wells 0%, saturating PEA agonist 100%; activation, % at 3 µM; hit rate 0.99% among 360,000;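 active means activation above the mean activation of all test compounds in the run plus 3 SD, cut at about 38% in these data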
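Assay system: CHO-derived RD-HGA16 cells with stable Gα16 and human TAAR1; timing: 17-24 h seeding, 75 min 37 °C dye, 30 min RT; read-out: % activation from peak over basal fluorescence ratio, DMSO-to-PEA scaled; measured by: kinetic Fluo-8 calcium fluorescence; benchmarks: low control DMSO, high control PEA (EC100); doses: 3 µM single concentration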
HTR2A ag: agonists of mouse serotonin 5-HT2A receptor (HTR2A); CHO-K1 mHTR2A beta-arrestin complementation, luminescence; percent of 30 µM serotonin response; P35363; AID 624169; activation, % at 7.6 µM; hit rate 0.66% among 360,000;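 active means activation above a run cutoff, the mean activation of all tested compounds plus 3 SD, cut at about 14% in these data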;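 further: 0% = plate median of compound wells and 100% = 30 µM serotonin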
MC4R ag barr: agonists of human melanocortin 4 receptor (MC4R) beta-arrestin | AID 540308 | activation, % at 8.9 µM | U2OS MC4R beta-arrestin complementation, luminescence; percent of melanotan II response, DMSO zero | hit rate 0.98% among 360,000 | P32245;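 active means activation above a per-plate cutoff, the mean activation of sample wells on that plate plus 3 SD, cut at about 8% in these data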
TAAR1 antagonist: antagonists of human TAAR1; hit rate 1.5% among 360,000; CHO RD-HGA16 TAAR1, Fluo-8 calcium fluorescence, antagonist; inhibition, % at 3 µM; AID 624466; Q96RJ0;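 active means inhibition above a per-plate cutoff, the mean inhibition of test compounds on that plate plus 3 SD, cut at about 49% in these data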;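 further: 0% = DMSO plus EC80 beta-PEA response and 100% = DMSO alone without agonist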
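Assay system: CHO-derived RD-HGA16 cells stably expressing human TAAR1 plus Gα16. Timing: 140 s kinetic read after compound, 140 s after agonist. Technique: kinetic Fluo-8 calcium fluorescence measurement. Measure: % inhibition of agonist calcium response.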
Beta2AR agonist: activates human beta-2 adrenergic receptor causing internalization; P07550; Am2.2-beta2AR cells, FAP receptor internalization, flow cytometry; response, % (test concentration not listed); hit rate 0.43% among 340,000;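 active means response above a set limit, near 3 SD of response in nonfluorescent compounds, cut at about 42% in these data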
OPRM1 ag: activates human mu opioid receptor in HTR2A counterscreen; activation, % at 9.3 µM; hit rate 5.3% among 2,300; shares compounds with HTR2A ag; U2OS OPRM1 beta-arrestin PathHunter, luminescence; DMSO 0%, DAMGO 9.3 µM 100%;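 active means mean activation above the mean of DMSO-only wells plus 3 SD, cut at about 0.5% in these data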
HTR2A ag conf: confirmation of mouse HTR2A serotonin receptor agonists; activation, % at 7.6 µM; CHO-K1 PathHunter beta-arrestin recruitment, luminescence; DMSO 0%, 30 µM serotonin 100%; AID 624381; hit rate 19% among 2,300; shares compounds with HTR2A ag;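 active means mean activation across triplicates above the hit threshold derived in the original primary screen, cut at about 15% in these data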
* hit, by the source's call; / = no result given; ! = not confirmed by another sample.

SMILES	MC4R antag cAMP	TAAR1 agonist	HTR2A ag	MC4R ag barr	TAAR1 antagonist	Beta2AR agonist	OPRM1 ag	HTR2A ag conf
COc1cccc(/C=N/NC(=O)c2cccc(N3CCCC3=O)c2)c1	19	1	15*	1	1	20	0	-3
CN(C1CCCCC1)S(=O)(=O)c1ccc(NC(=O)CCC(=O)O)cc1	4	1	3	-1	0	-5	/	/
COc1ccc(C(O)c2nc(-c3cccc(C(C)C)c3)cs2)cc1 (configuration not stated)	11	-1	-6	1	-16	/	/	/
COc1cc(NC(=O)CN2C(=O)C(c3ccccc3)=NC2(C)C)cc(OC)c1	2	2	28*	0	-10	6	0	-4
Cc1ccc(NC(=O)c2ccc(CSc3nnc(C)s3)cc2)cc1	0	18	-3	-1	24	-2	/	/
Cc1[nH]c2ccccc2c1C(=O)c1c(N)[nH]c(C(=O)c2ccc(Br)cc2)c1-c1ccc(Br)cc1	/	0	/	/	-19	/	/	/
COc1ccc(C=CC(=O)c2c(OC)cc(OC)c(OC)c2O)cc1	-59	6	-2	1	31	18	/	/
N#CC1c2ccccc2-c2ccccc2N1C(=O)c1ccccc1 (configuration not stated)	6	1	-3	-1	10	/	/	/
Cc1cc(=O)[nH]c(SCC(=O)Nc2ccc(F)c([N+](=O)[O-])c2)n1	17	2	28*	-3	-14	5	0	-2
COc1ccc2c(CC(=O)OCC(=O)N3CCc4ccccc43)coc2c1	0	13	16*	-2	-12	-7	0	-5
COC(=O)CCC(=O)NNC(=O)c1ccc([N+](=O)[O-])cc1	5	1	14*	-5	4	-1	0	6
COc1ccc(C)cc1S(=O)(=O)N(C)CC(=O)NCc1ccco1	8	9	16*	0	-17	-14	-1	-3
CC(=O)NCc1ccc(OCCCN2CCC(C(O)(c3ccccc3)c3ccccc3)CC2)cc1	/	8	/	/	-1	/	/	/
Cc1nc(N2CCCC2)c2nnn(Cc3ccccc3Cl)c2n1	11	7	18*	-2	5	-14	-1	-2
CC(C)(C)OC(=O)N1CCC2CCN(CCc3ccccc3)CC21 (configuration not stated)	/	0	/	/	-11	/	/	/
Cc1ccc(-c2nc3c(c(SCC(=O)N4CCOCC4)n2)COC(C)(C)C3)cc1	-1	0	20*	-3	7	-10	0	-3
CCC(=O)N(C)C[C@H]1Oc2cc(-c3ccccc3F)ccc2S(=O)(=O)N([C@H](C)CO)C[C@H]1C	13	5	2	1	-2	/	/	/
CC(=O)N1CCN(C(=O)c2ccc(NS(=O)(=O)c3ccc4[nH]c(=O)[nH]c4c3)cc2)CC1	0	3	0	0	-35	-1	/	/
CCOC(=O)CN1C(=O)C(CC)Oc2ccccc21 (configuration not stated)	-5	3	5	0	-15	1	/	/
C/C(=N/NC(=O)CNC(=O)COc1ccccc1)c1ccc(Cl)cc1	-4	0	16*	-3	-3	-6	-1	-6
O=C(CSc1n[nH]c(-c2ccco2)n1)Nc1sc2c(c1C(=O)Nc1ccccc1)CCCC2	10	4	16*	2	20	-10	0	18*
O=C(NCc1ccco1)c1cc(-c2cccnc2)nc2ccccc12	0	7	-4	-3	22	-8	/	/
Cc1[nH]nc2c1C(c1ccc(F)cc1)N(Cc1ccccc1)C2=O (configuration not stated)	/	-1	/	/	-23	/	/	/
CCOC(=O)c1c(C)[nH]c(C(=O)COC(=O)CN2C(=O)C3CCCCC3C2=O)c1C (configuration not stated)	2	12	5	-1	8	-10	/	/
N#Cc1cccc(C(=O)OCC(=O)c2ccc3c(c2)NC(=O)CO3)c1	1	9	-1	-2	-15	3	/	/
SMILES	MC4R antag cAMP	TAAR1 agonist	HTR2A ag	MC4R ag barr	TAAR1 antagonist	Beta2AR agonist	OPRM1 ag	HTR2A ag conf
Cc1ccc(S(=O)(=O)NC(=O)C2(C)CCN2C(=O)COc2ccc(Cl)cc2)nc1 (configuration not stated)	-5	-1	3	2	-8	/	/	/
COC(CNC(=O)c1ccc2c(c1)nc(C)n2-c1ccc(F)c(F)c1)OC	9	5	15*	-1	1	-5	-1	-3
COC(=O)c1cc2c(c3c4cc(OC)ccc4n(S(=O)(=O)c4ccc(F)cc4)c13)C(=O)N(Cc1ccccc1)C2	/	0	/	/	-40	/	/	/
C[C@H](O)[C@@H]1CN2CCc3c([nH]c4ccccc34)[C@@H]2C[C@@H]1N(C)C(=O)Nc1ccc(Br)cc1	/	15	16*	/	23	/	/	27*
Cc1cc(C(C)(C)C)cc(C)c1CC1=NCCN1	0	32	24*	1	-23	3	-1	24*
Cc1cccc(NC(=O)COC(=O)c2cc3ccccc3oc2=O)c1	0	2	0	-2	5	1	/	/
Cc1ccn2cc(CCNS(=O)(=O)c3ccc4c(c3)CCCC4)nc2c1	-4	-1	25*	0	-2	7	-1	-5
CC(=O)OC(C(=O)Nc1nccs1)c1ccccc1 (configuration not stated)	8	4	16*	1	7	-3	-1	-2
C[C@H](NC(=O)[C@@H]1CSC2c3ccccc3C(=O)N21)C(=O)NCc1c(F)cccc1Cl (some centres not stated)	23	6	17*	-1	-10	-4	0	-4
COCCN(C(=O)C1CC(=O)N(Cc2ccccc2)C1)c1nc(-c2ccc([N+](=O)[O-])cc2)cs1 (configuration not stated)	4	2	7	-2	39	13	/	/
Cc1ccccc1Nc1nc(-c2sc(NC(=O)c3ccco3)nc2C)cs1	3	16	19*	0	-9	1	0	1
